# Measurements reported in ChEMBL document CHEMBL4020824, “Discovery of Potent and Orally Bioavailable Dihydropyrazole GPR40 Agonists” (J Med Chem, 2018).
# Active and inactive are the calls of the source. No cut-off for these calls is given here.
# What was measured:
# [1] = Volume of distribution at steady state in Sprague-Dawley rat at 1 mg/kg, iv administered as single dose measured up to 24 hrs post dose by LC-MS/MS analysis; format: ADME, organism-based; conditions: in vivo, read-out: Vdss
# [2] = Clearance in Beagle dog at 0.5 mg/kg, iv administered as single dose measured up to 24 hrs post dose by LC-MS/MS analysis; format: ADME, organism-based, Canis lupus familiaris; conditions: in vivo
# [3] = Tmax in Beagle dog at 1 mg/kg, po administered as single dose measured up to 24 hrs post dose by LC-MS/MS analysis; format: ADME, organism-based, Canis lupus familiaris; conditions: in vivo
# [4] = Volume of distribution at steady state in CD1 mouse at 1 mg/kg, iv via bolus dose or 1 mg/kg, po administered as single dose measured up to 24 hrs post dose by LC-MS/MS analysis; format: ADME, organism-based; conditions: in vivo, read-out: Vdss
# Mus musculus [5] = test: Antidiabetic activity in C57BL/6J mouse assessed as effect on active GLP-1 levels at 3 mg/kg, po administered 1 hr prior to glucose challenge measured after 120 mins during OGTT assay by ELISA; format: functional, organism-based
# Mus musculus [6] = test: Antidiabetic activity in C57BL/6J mouse assessed as reduction in plasma glucose excursion at 3 mg/kg, po administered 1 hr prior to glucose challenge measured after 120 mins by OGTT assay; format: functional, organism-based
# [7] = Volume of distribution at steady state in cynomolgus monkey at 0.5 mg/kg, iv administered as single dose measured up to 24 hrs post dose by LC-MS/MS analysis; format: ADME, organism-based, Macaca fascicularis; conditions: in vivo, read-out: Vdss
# [8] = target: Free fatty acid receptor 1 (Homo sapiens, UniProt O14842); test: Agonist activity at human GPR40 expressed in CHOA12 cells assessed as induction of Ca2+ mobilization by FLIPR assay; format: functional, cell-based
# [9] = Tmax in C57BL6 mouse at 1 mg/kg, po administered as single dose measured up to 24 hrs post dose by LC-MS/MS analysis; format: ADME, organism-based; conditions: in vivo
# [10] = Cmax in Sprague-Dawley rat at 3 mg/kg, po administered as single dose measured up to 24 hrs post dose by LC-MS/MS analysis; format: ADME, organism-based; design: dose 3 mg/kg, route oral; conditions: in vivo
# Mus musculus [11] = test: Toxicity in C57BL/6J mouse assessed as induction of hypoglycemia effect at 1 mg/kg, po administered 1 hr prior to glucose challenge measured after 120 mins by IPGTT; format: organism-based; conditions: in vivo, 2 h
# [12] = Half life in Beagle dog at 0.5 mg/kg, iv administered as single dose measured up to 24 hrs post dose by LC-MS/MS analysis; format: ADME, organism-based, Canis lupus familiaris; conditions: in vivo
# [13] = Half life in rat liver microsomes at 1 to 3 uM incubated for 20 mins in presence NADPH measured up to 90 mins by LC/MS/MS analysis; format: ADME, microsome; conditions: liver microsomes
# [14] = target: T1, Amine oxidase [flavin-containing] B (Homo sapiens, UniProt P27338); test: Inhibition of MAO-B (unknown origin)
# T1 sequence (P27338 whole entry): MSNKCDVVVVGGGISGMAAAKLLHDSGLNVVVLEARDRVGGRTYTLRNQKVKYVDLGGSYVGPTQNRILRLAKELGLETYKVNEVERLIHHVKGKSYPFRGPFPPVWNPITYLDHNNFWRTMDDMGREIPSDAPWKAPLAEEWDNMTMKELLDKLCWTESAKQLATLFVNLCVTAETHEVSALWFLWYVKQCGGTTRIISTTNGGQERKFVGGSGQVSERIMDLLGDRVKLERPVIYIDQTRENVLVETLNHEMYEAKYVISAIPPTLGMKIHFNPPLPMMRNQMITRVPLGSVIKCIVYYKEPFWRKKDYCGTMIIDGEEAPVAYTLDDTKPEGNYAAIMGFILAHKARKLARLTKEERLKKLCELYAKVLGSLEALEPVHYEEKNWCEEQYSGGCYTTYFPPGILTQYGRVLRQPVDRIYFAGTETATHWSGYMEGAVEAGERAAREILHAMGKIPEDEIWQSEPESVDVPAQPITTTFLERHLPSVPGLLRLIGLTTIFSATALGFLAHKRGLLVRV
# [15] = Clearance in Sprague-Dawley rat at 1 mg/kg, iv administered as single dose measured up to 24 hrs post dose by LC-MS/MS analysis; format: ADME, organism-based; conditions: in vivo
# [16] = Cmax in cynomolgus monkey at 1 mg/kg, po administered as single dose measured up to 24 hrs post dose by LC-MS/MS analysis; format: ADME, organism-based, Macaca fascicularis; design: dose 1 mg/kg, route oral; conditions: in vivo
# [17] = Oral bioavailability in C57BL6 mouse at 1 mg/kg administered as single dose measured up to 24 hrs post dose by LC-MS/MS analysis; format: ADME, organism-based; conditions: in vivo
# Mus musculus [18] = test: Antidiabetic activity in C57BL/6J mouse assessed as reduction in plasma glucose excursion at 3 mg/kg, po administered 1 hr prior to glucose challenge measured after 120 mins in presence of DPP4 inhibitor BMS-538305 by OGTT assay; format: functional, organism-based
# [19] = Clearance in cynomolgus monkey at 0.5 mg/kg, iv administered as single dose measured up to 24 hrs post dose by LC-MS/MS analysis; format: ADME, organism-based, Macaca fascicularis; conditions: in vivo
# [20] = Half life in human liver microsomes at 1 to 3 uM incubated for 20 mins in presence NADPH measured up to 90 mins by LC/MS/MS analysis; format: ADME, microsome; conditions: liver microsomes
# [21] = Volume of distribution at steady state in Beagle dog at 0.5 mg/kg, iv administered as single dose measured up to 24 hrs post dose by LC-MS/MS analysis; format: ADME, organism-based, Canis lupus familiaris; conditions: in vivo, read-out: Vdss
# [22] = Tmax in cynomolgus monkey at 1 mg/kg, po administered as single dose measured up to 24 hrs post dose by LC-MS/MS analysis; format: ADME, organism-based, Macaca fascicularis; conditions: in vivo
# [23] = Half life in CD1 mouse at 1 mg/kg, iv administered as bolus dose or 1 mg/kg, po administered as single dose measured up to 24 hrs post dose by LC-MS/MS analysis; format: ADME, organism-based; conditions: in vivo
# [24] = Oral bioavailability in Sprague-Dawley rat at 3 mg/kg administered via gavage as single dose measured up to 24 hrs post dose by LC-MS/MS analysis; format: ADME, organism-based; conditions: in vivo
# [25] = Cmax in C57BL6 mouse at 1 mg/kg, po administered as single dose measured up to 24 hrs post dose by LC-MS/MS analysis; format: ADME, organism-based; design: dose 1 mg/kg, route oral; conditions: in vivo
# [26] = Oral bioavailability in cynomolgus monkey at 1 mg/kg administered via gavage as single dose measured up to 24 hrs post dose by LC-MS/MS analysis; format: ADME, organism-based, Macaca fascicularis; conditions: in vivo
# [27] = Clearance in CD1 mouse at 1 mg/kg, iv administered as bolus dose or 1 mg/kg, po administered as single dose measured up to 24 hrs post dose by LC-MS/MS analysis; format: ADME, organism-based; conditions: in vivo
# [28] = Stability in human liver microsomes assessed as parent compound remaining at 1 to 3 uM incubated for 20 mins in presence NADPH measured up to 90 mins by LC/MS/MS analysis; format: ADME, microsome; conditions: liver microsomes, read-out: Stability
# In short: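 Human or rat liver microsomal incubations. The read-outs were % parent remaining, % D-ring dealkylation metabolites, % GSH adducts, and half-life (min). The metabolites followed were CYP450-mediated oxidative de-alkylation products (phenols) and GSH conjugates.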
# [29] = Cmax in Beagle dog at 1 mg/kg, po administered as single dose measured up to 24 hrs post dose by LC-MS/MS analysis; format: ADME, organism-based, Canis lupus familiaris; design: dose 1 mg/kg, route oral; conditions: in vivo
# Chain of Free fatty acid receptor 1 (O14842 whole entry): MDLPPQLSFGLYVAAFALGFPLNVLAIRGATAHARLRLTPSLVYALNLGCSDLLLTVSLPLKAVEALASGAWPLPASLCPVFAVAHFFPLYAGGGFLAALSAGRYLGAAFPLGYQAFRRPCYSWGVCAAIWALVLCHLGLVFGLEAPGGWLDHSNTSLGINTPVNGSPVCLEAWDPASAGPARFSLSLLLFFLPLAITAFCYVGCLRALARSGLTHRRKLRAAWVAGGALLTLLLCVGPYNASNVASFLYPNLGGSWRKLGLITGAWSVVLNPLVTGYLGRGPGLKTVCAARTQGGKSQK
smiles,measurement,setting,value
COc1cc(N2CC[C@@H](Oc3ccc(N4N=C(C(F)(F)F)[C@@H](C)[C@@H]4CC(=O)O)cc3)[C@H](C)C2)c(Cl)cn1,Vd,[1],0.3 L/kg
same,clearance,[2],2.2 mL/min/kg
same,Tmax,[3],0.8 h
same,Vd,[4],0.4 L/kg
same,Activity,Mus musculus [5],inactive
same,Activity,Mus musculus [6],Active
same,Vd,[7],0.7 L/kg
same,EC50,[8],0.07 µM
same,Tmax,[9],1 h
same,Cmax,[10],3500 nM
same,Activity,Mus musculus [11],Non-Toxic
same,half-life,[12],5.2 h
same,half-life,[13],1.35 h
same,IC50,[14],6 µM
same,clearance,[15],3.4 mL/min/kg
same,Cmax,[16],1400 nM
same,bioavailability,[17],100%
same,Activity,Mus musculus [18],Active
same,clearance,[19],0.7 mL/min/kg
same,half-life,[20],1.7 h
same,Vd,[21],0.6 L/kg
same,Tmax,[22],5 h
same,half-life,[23],3.1 h
same,bioavailability,[24],47%
same,Cmax,[25],6000 nM
same,bioavailability,[26],61%
same,clearance,[27],2 mL/min/kg
same,"remaining at 20 min, up to 3 µM",[28],89%
same,Cmax,[29],1200 nM
